Test results reported in ChEMBL document CHEMBL1140193, “Synthesis and anti-inflammatory evaluation of methylene bridged benzofuranyl imidazo[2,1-b][1,3,4]thiadiazoles” (Eur J Med Chem, 2008).

How the values were obtained:
Rattus norvegicus [1] = experiment: Toxicity in Wistar albino rat assessed as induction of sedation up to 3 g/kg, po after 8 hrs; type: organism-based; details: in vivo, 3000 mg/kg
Method in brief: (§1)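 Acute toxicity: albino rats of either sex in groups of six, oral doses from 100 up to 3000 mg kg^-1. Rats observed continuously for 8 h for changes in motor activity, ataxia, tremors, convulsions, sedation and lacrimation. Ulceration and haemorrhagic spots also inspected.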

Rattus norvegicus [2] = experiment: Analgesic activity in Wistar albino rat […] assessed as reaction time for tail withdrawal at 100 mg/kg, po after 60 mins by tail flick method; type: functional
Method in brief: (§2)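 Rat tail-flick test: latency for the rat to withdraw its tail from hot water at 55 ± 0.5 °C. Drugs given orally. Reaction time in seconds read at 60, 90, 120 and 300 min after dosing. Treated animals compared with control and with a nimesulide standard. Wistar albino rats, 150-200 g, either sex; food withdrawn 12 h before and during testing.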

Rattus norvegicus [3] = experiment: Analgesic activity in Wistar albino rat […] assessed as reaction time for tail withdrawal at 100 mg/kg, po after 180 mins by tail flick method; type: functional
Rattus norvegicus [4] = experiment: Analgesic activity in Wistar albino rat […] assessed as reaction time for tail withdrawal at 100 mg/kg, po after 30 mins by tail flick method; type: functional
Rattus norvegicus [5] = experiment: Analgesic activity in Wistar albino rat […] assessed as reaction time for tail withdrawal at 100 mg/kg, po after 300 mins by tail flick method; type: functional; method in brief: as §2
Rattus norvegicus [6] = experiment: Toxicity in Wistar albino rat assessed as induction of haemorrhagic spots up to 3 g/kg, po after 8 hrs; type: organism-based; details: in vivo, 3000 mg/kg; method in brief: as §1
Rattus norvegicus [7] = experiment: Analgesic activity in Wistar albino rat […] assessed as increase in reaction time for tail withdrawal at 100 mg/kg, po after 300 mins by tail flick method; type: functional; method in brief: as §2
Rattus norvegicus [8] = experiment: Antiinflammatory activity in Wistar albino rat assessed as inhibition of carrageenan-induced paw oedema at 100 mg/kg, po measured 5 hrs after carrageenan challenge; type: functional
Method in brief: (§3)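 Albino rats, 6 per group, dosed orally at 100 mg kg^-1; ibuprofen 100 mg kg^-1 as standard. One hour after dosing, 0.1 ml of 1% carrageenan with 2% gum acacia in normal saline injected subplantar into the right hind paw. Paw volume measured by plethysmometer; % inhibition versus control calculated. One-way ANOVA with Dunnett's t test.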

Rattus norvegicus [9] = experiment: Analgesic activity in Wistar albino rat […] assessed as reaction time for tail withdrawal at 100 mg/kg, po after 120 mins by tail flick method; type: functional; method in brief: as §2
Rattus norvegicus [10] = experiment: Antiinflammatory activity in Wistar albino rat assessed as inhibition of carrageenan-induced paw oedema at 100 mg/kg, po measured 0.5 hrs after carrageenan challenge; type: functional; method in brief: as §3
Rattus norvegicus [11] = experiment: Antiinflammatory activity in Wistar albino rat assessed as inhibition of carrageenan-induced paw oedema at 100 mg/kg, po measured 1 hr after carrageenan challenge; type: functional; method in brief: as §3
Rattus norvegicus [12] = experiment: Antiinflammatory activity in Wistar albino rat assessed as inhibition of carrageenan-induced paw oedema at 100 mg/kg, po measured 3 hrs after carrageenan challenge; type: functional; method in brief: as §3
Rattus norvegicus [13] = experiment: Toxicity in Wistar albino rat assessed as effect on motor activity up to 3 g/kg, po after 8 hrs; type: organism-based; details: in vivo, 3000 mg/kg; method in brief: as §1
Rattus norvegicus [14] = experiment: Antiinflammatory activity in Wistar albino rat assessed as inhibition of carrageenan-induced paw oedema at 100 mg/kg, po measured 4 hrs after carrageenan challenge; type: functional; method in brief: as §3
Rattus norvegicus [15] = experiment: Analgesic activity in Wistar albino rat […] assessed as increase in reaction time for tail withdrawal at 100 mg/kg, po after 180 mins by tail flick method; type: functional
Rattus norvegicus [16] = experiment: Antiinflammatory activity in Wistar albino rat assessed as inhibition of carrageenan-induced paw oedema at 100 mg/kg, po measured 2 hrs after carrageenan challenge; type: functional; method in brief: as §3
Rattus norvegicus [17] = experiment: Toxicity in Wistar albino rat assessed as induction of convulsions and tremors up to 3 g/kg, po after 8 hrs; type: organism-based; details: in vivo, 3000 mg/kg; method in brief: as §1
Rattus norvegicus [18] = experiment: Toxicity in Wistar albino rat assessed as induction of gastric ulceration up to 3 g/kg, po after 8 hrs; type: organism-based, Stomach; details: in vivo, 3000 mg/kg; method in brief: as §1
Rattus norvegicus [19] = experiment: Toxicity in Wistar albino rat assessed as mortality up to 3 g/kg, po after 24 hrs; type: organism-based; details: in vivo, 3000 mg/kg
Method in brief: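 Albino rats of either sex, six per group, dosed orally from 100 up to 3000 mg kg^-1 body weight. Animals were watched continuously for 8 h for signs of acute toxicity such as altered motor activity, ataxia, tremors, convulsions, sedation and lacrimation, and were checked for mortality over a 24 h period. Food was withheld for 12 h before dosing.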

Row | SMILES | Activity (Rattus norvegicus [1]) | Activity (Rattus norvegicus [2]) [s] | Activity (Rattus norvegicus [3]) [s] | Activity (Rattus norvegicus [4]) [s] | Activity (Rattus norvegicus [5]) [s] | Activity (Rattus norvegicus [6]) | Activity (Rattus norvegicus [7]) [%] | inhibition in vivo at 100 mg/kg (Rattus norvegicus [8]) [%] | Activity (Rattus norvegicus [9]) [s] | inhibition in vivo at 100 mg/kg (Rattus norvegicus [10]) [%] | inhibition in vivo at 100 mg/kg (Rattus norvegicus [11]) [%] | inhibition in vivo at 100 mg/kg (Rattus norvegicus [12]) [%] | Activity (Rattus norvegicus [13]) | inhibition in vivo at 100 mg/kg (Rattus norvegicus [14]) [%] | Activity (Rattus norvegicus [15]) [%] | inhibition in vivo at 100 mg/kg (Rattus norvegicus [16]) [%] | Activity (Rattus norvegicus [17]) | Activity (Rattus norvegicus [18]) | Activity (Rattus norvegicus [19])
1 | Cc1ccc2c(Cc3nn4c(C=O)c(-c5ccc(Cl)cc5)nc4s3)coc2c1 | Non-toxic | 5.35 | 7.867 | 3.55 | 6.517 | Non-toxic | 142.89 | 48.8 | 6.667 | 3.6 | 11.4 | 42.5 | Non-toxic | 47.2 | 193.21 | 24.3 | Non-toxic | Non-toxic | Non-toxic
2 | Cc1ccc2c(Cc3nn4cc(-c5ccc(Cl)cc5)nc4s3)coc2c1 | Non-toxic | 4.033 | 9.633 | 3.483 | 7.95 | Non-toxic | 196.31 | 58.1 | 8.75 | 8.38 | 13.4 | 51.7 | Non-toxic | 55.9 | 259.03 | 42.1 | Non-toxic | Non-toxic | Non-toxic
3 | Cc1ccc2c(Cc3nn4c(CN5CCOCC5)c(-c5ccc(Br)cc5)nc4s3)coc2c1 | Non-toxic | 4.067 | 8.15 | 3.5 | 7.3 | Non-toxic | 172.08 | 52.7 | 6.45 | 8.38 | 12.4 | 43.4 | Non-toxic | 51.2 | 203.76 | 31.7 | Non-toxic | Non-toxic | Non-toxic
4 | Cc1ccc2c(Cc3nn4c(CN5CCOCC5)c(-c5ccc([N+](=O)[O-])cc5)nc4s3)coc2c1 | Non-toxic | 5.933 | 9.3 | 3.6 | 8.033 | Non-toxic | 199.4 | 51.2 | 8.433 | 3.6 | 5.19 | 41.6 | Non-toxic | 48 | 246.62 | 24.3 | Non-toxic | Non-toxic | Non-toxic
5 | Cc1ccc2c(Cc3nn4cc(-c5ccc([N+](=O)[O-])cc5)nc4s3)coc2c1 | Non-toxic | 7.4 | 9.9 | 4.65 | 8.35 | Non-toxic | 211.21 | 49.8 | 9.567 | 0 | 13.4 | 40.9 | Non-toxic | 45.7 | 268.98 | 24.3 | Non-toxic | Non-toxic | Non-toxic
6 | Cc1ccc2c(Cc3nn4c(CN5CCOCC5)c(-c5ccc(Cl)cc5)nc4s3)coc2c1 | Non-toxic | 5.45 | 8.2 | 3.767 | 6.95 | Non-toxic | 159.03 | 50.4 | 6.767 | 4.77 | 15.5 | 43.4 | Non-toxic | 48 | 205.62 | 28.9 | Non-toxic | Non-toxic | Non-toxic
7 | Cc1ccc2c(Cc3nn4c(CO)c(-c5ccc(Cl)cc5)nc4s3)coc2c1 | Non-toxic | 4.35 | 7.133 | 3.65 | 5.433 | Non-toxic | 102.49 | 58.9 | 5.467 | 9.61 | 14.5 | 45.9 | Non-toxic | 54.3 | 165.85 | 28.9 | Non-toxic | Non-toxic | Non-toxic
8 | Cc1ccc2c(Cc3nn4c(C=O)c(-c5ccc(Br)cc5)nc4s3)coc2c1 | Non-toxic | 4.433 | 9.083 | 3.983 | 7.55 | Non-toxic | 181.4 | 12.4 | 6.5 | 1.15 | 12.4 | 10.8 | Non-toxic | 10.2 | 238.53 | 11.2 | Non-toxic | Non-toxic | Non-toxic
9 | Cc1ccc2c(Cc3nn4cc(-c5ccc(Br)cc5)nc4s3)coc2c1 | Non-toxic | 2.667 | 2.7 | 2.65 | 2.683 | Non-toxic | 0 | 22.5 | 2.583 | 6 | 10.3 | 10.8 | Non-toxic | 11.1 | 0.633 | 12 | Non-toxic | Non-toxic | Non-toxic
10 | CC(C)Cc1ccc(C(C)C(=O)O)cc1 (centres undefined) [IBUPROFEN] | – | – | – | – | – | – | – | 72.9 | – | 42.1 | 42.3 | 60 | – | 66.1 | – | 42.9 | – | – | –
11 | CS(=O)(=O)Nc1ccc([N+](=O)[O-])cc1Oc1ccccc1 [NIMESULIDE] | – | 7.683 | 9.683 | 5.1 | 8.55 | – | 218.67 | – | 8.65 | – | – | – | – | – | 260.9 | – | – | – | –
